# Tests used:
# [1] = system: 18 different strains of MRSA and VRSA; assay: MIC, summary over the strain panel; type: cell-based, Staphylococcus aureus
# Method in brief: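 Panel of 18 clinical isolates of MRSA and VRSA, with MRSA strains supplied by the NARSA repository. It includes linezolid-resistant MRSA NRS119 and multidrug-resistant VRSA, USA100, USA200 and USA500. MIC is the minimum concentration of test compound that inhibits bacterial growth.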
# [2] = Metabolic stability in human liver microsomes; type: in vitro ADME; settings: without NADPH
# Caco-2 cells = assay: Caco-2 permeability assay; settings: Caco-2, apical to basolateral, 10 μM
# MRSA (USA300) = assay: Time-kill assay; type: cell-based, Staphylococcus aureus; settings: for bactericidal effect in time-kill assay / time to eliminate MRSA (CFU to zero): 3.0 × MIC
# in vitro = settings: human, Caco-2
SMILES,bactericidal effect in time-kill assay (MRSA (USA300)),time to eliminate MRSA (CFU to zero) (MRSA (USA300)),also measured
CCCCc1ccc(-c2nc(C)c(/C(C)=N/NC(=N)N)s2)cc1 [1a],bactericidal,within two hours,"concentration inhibiting growth (MIC), range over MRSA strains [1]: 1.4 to 5.5 µg/mL; metabolism on removing the cofactor NADPH [2]: significantly reduced; Papp, A to B direction (Caco-2 cells): very limited permeability"
CCCCCc1ccc(-c2nc(C)c(/C(C)=N/NC(=N)N)s2)cc1 [1d],bactericidal,within two hours,–
"CN[C@H](CC(C)C)C(=O)N[C@H]1C(=O)N[C@@H](CC(N)=O)C(=O)N[C@H]2C(=O)N[C@H]3C(=O)N[C@H](C(=O)N[C@H](C(=O)O)c4cc(O)cc(O)c4-c4cc3ccc4O)[C@H](O)c3ccc(c(Cl)c3)Oc3cc2cc(c3O[C@@H]2O[C@H](CO)[C@@H](O)[C@H](O)[C@H]2O[C@H]2C[C@](C)(N)[C@H](O)[C@H](C)O2)Oc2ccc(cc2Cl)[C@H]1O [VAN, vancomycin, reference compound]",–,–,reduction of CFU by 3-log10 (MRSA (USA300); within a 12-hour window): not able to reduce the number of CFU by 3-log10
"C/C(=N\NC(=N)N)c1sc(-c2ccc(C3CCCCC3)cc2)nc1C [compound 8, 2-{1-[2-(4-Cyclohexylphenyl)-4-methylthiazol-5-yl]ethylidene}hydrazinecarboximidamide]",bactericidal,six hours,–
CNC(=C[N+](=O)[O-])NCCSCc1ccc(CN(C)C)o1 [ranitidine],–,–,"Papp A→B at 2 h, 10 µM (in vitro): 0.2 ×10⁻⁶ cm/s"

# Source: PMC4353699 (Journal of medicinal chemistry, 2014)
